Reference: PMC12138178 (The New Phytologist, 2025)

Legend:
[1] = target: T1, MpPR10.5 protein (Marchantia polymorpha, UniProt A0A2R6WRE7); assay: Intrinsic tryptophan fluorescence binding assay
T1 sequence (A0A2R6WRE7 1-149): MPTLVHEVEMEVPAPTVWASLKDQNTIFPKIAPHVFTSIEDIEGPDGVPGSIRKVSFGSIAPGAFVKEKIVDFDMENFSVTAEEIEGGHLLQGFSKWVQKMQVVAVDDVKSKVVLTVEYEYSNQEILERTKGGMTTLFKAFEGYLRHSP
How it was run: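 His-SUMO-tagged PR10 protein, expressed in E. coli Rosetta-Gami 2 and purified by IMAC and size exclusion, used at 1.1 μM in 20 mM Tris pH 8.5, 200 mM NaCl. DMSO stocks of test compound at eight levels (0–20 mM or 0–4 mM) were diluted 10× in buffer and added. Incubated 5 min at 22°C. Excitation 280 nm, emission 340 nm. Six replicates; buffer controls subtracted. |ΔF|/F0 versus concentration was fitted to a one-site specific binding model to give Kd.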

[2] = target: T1, MpPR10.5 protein; assay: Naringenin chalcone oxidation assay; format: physicochemical; conditions: pH 7.5, 30 min
How it was run: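 Run in 20 mM Tris pH 7.5 or 8.5 with 200 mM NaCl, either as buffer alone or with 15 μM His-SUMO-tagged PR10 protein. A blank was recorded first. Test compound was added from a 1.4 mM DMSO stock to 10 μM final. UV–Vis spectra (190–840 nm, 1 cm path) were taken every 1 min for 30 min, following the 377 and 322 nm peaks.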

| affinity for MpPR10.5 (in words) [1] | Kd ([1]; Kd (dissociation constant), His-SUMO-MpPR10.5 fusion protein, 20 mM Tris pH 8.5, 200 mM NaCl, 22°C, nd = not detected) [µM] | stability under the experimental conditions (absorption peak at 322 nm) [2] | Structure (SMILES) |
| --- | --- | --- | --- |
| very low affinity | > 119 |  | O=C(O)/C=C/c1ccccc1 [Cinnamic acid] |
| no affinity |  |  | O=C(O)C=Cc1ccc(O)cc1 [p-Coumaric acid] |
| high affinity |  |  | O=C(/C=C/c1ccc(O)c(O)c1)c1ccc(O)cc1O [Butein] |

Second part, the molecule before the results:

| Structure (SMILES) | affinity for MpPR10.5 (in words) [1] | Kd ([1]; Kd (dissociation constant), His-SUMO-MpPR10.5 fusion protein, 20 mM Tris pH 8.5, 200 mM NaCl, 22°C, nd = not detected) [µM] | stability under the experimental conditions (absorption peak at 322 nm) [2] |
| --- | --- | --- | --- |
| O=C(/C=C/c1ccc(O)cc1)c1ccc(O)cc1O [Isoliquiritigenin] | high affinity |  |  |
| O=C1C[C@@H](c2ccc(O)cc2)Oc2cc(O)cc(O)c21 [Naringenin] |  |  | remained completely stable |
| O=C(CCc1ccc(O)cc1)c1c(O)cc(O)cc1O [Phloretin] | high affinity |  |  |
